Rows were chosen to be rich in hits. Some 3.6% of all compounds tested hit in one or more screens of this group.
FGF22 binding: FGF22 (human) thermal shift binding; activity (Tm shift, normalised), % at 9.99 µM; 1.5% of 340,000 active; AID 651658; recombinant FGF22 thermal shift, SYPRO orange fluorescence; percent of sucrose octasulfate shift, DMSO zero;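 active means mean Tm shift, scaled 0 neutral to 100 positive control, at about 1.3% or above, every replicate too, limit read from the data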
Target sequence (Q9HCT0 whole entry, looked up): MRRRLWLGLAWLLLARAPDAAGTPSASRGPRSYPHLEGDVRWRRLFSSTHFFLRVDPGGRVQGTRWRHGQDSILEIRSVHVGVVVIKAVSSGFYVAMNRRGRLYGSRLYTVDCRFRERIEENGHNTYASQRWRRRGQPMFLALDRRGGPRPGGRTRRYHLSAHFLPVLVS
NR3A LBD binder: modulates the human NR3A ligand-binding domain | NR3A LBD differential scanning fluorimetry, Tm shift; 0% = protein alone, 100% = glycine-bound protein | Tm shift relative to glycine control, % at 25 µM | 2.5% of 340,000 active | AID 1259313;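 active means melting temperature shift of at least 10% of the positive control shift, at one fixed dose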
EBNA-1 inhibitor: blocks EBNA-1 binding to DNA; inhibition, % at 14.8 µM; AID 1950; 0.34% of 300,000 active; EBNA-1 DNA binding, fluorescence polarization; in the data active means inhibition above about 28%
FID counter: fluorescent intercalator displacement, NS3 helicase counter-screen. 0.17% of 290,000 active. inhibition, % at 7.9 µM. DNA fluorescent intercalator displacement, fluorescence. AID 1845; in the data active means inhibition above about 37%;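 further: 0% = vehicle and 100% = reference compound; higher means more ethidium bromide displaced from hairpin DNA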
NS3 helicase inh: inhibitors of Hepatitis C virus NS3 helicase. NS3 helicase DNA unwinding, Cy5 molecular beacon fluorescence. inhibition, % at 10.9 µM. AID 1800. 0.56% of 290,000 active;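 active means inhibition above the mean of all tested compounds plus 3 SD, set per campaign, cut at about 35% in these data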;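 further: 0% = DMSO wells and 100% = thioflavine S control wells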
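System: HCV NS3 helicase fragment; control set: DMSO and thioflavine S; technique: Cy5 fluorescence at 0 and 60 min, beacon hairpin quenching; reagent: beacon DNA duplex substrate plus ATP; replicates: singlicate; schedule: 1 h reaction at 25 °C, ATP-initiated; medium: MOPS buffer pH 6.5 with MgCl2, DTT, Tween20, BSA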
ZTA counter: blocks Epstein-Barr virus ZTA, an EBNA-1 counter-screen | ZTA-DNA binding, fluorescence polarization | AID 2234 | 0.15% of 320,000 active | inhibition, % at 11 µM; in the data active means inhibition above about 33%
Target sequence (P03206 whole entry, looked up): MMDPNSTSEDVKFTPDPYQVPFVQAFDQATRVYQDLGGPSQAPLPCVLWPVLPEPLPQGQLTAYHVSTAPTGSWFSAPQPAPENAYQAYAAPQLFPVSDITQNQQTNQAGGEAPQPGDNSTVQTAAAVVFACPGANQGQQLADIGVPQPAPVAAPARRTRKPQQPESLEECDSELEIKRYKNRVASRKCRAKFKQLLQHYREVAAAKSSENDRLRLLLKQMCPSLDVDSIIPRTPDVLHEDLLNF
* marks the source's active call; other numbers are inactive results; . = no result shown.

SMILES	FGF22 binding	NR3A LBD binder	EBNA-1 inhibitor	FID counter	NS3 helicase inh	ZTA counter
O=C(Cc1ccc(Cl)cc1)NCC(=O)N1CCC2(CC1)NCCc1[nH]cnc12	43*	.	.	.	.	.
Cc1ccc(S(=O)(=O)N(Cc2ccc(F)cc2)Cc2ccco2)cc1	.	12*	-2	-9	1	3
Cc1ccc(S(=O)(=O)N/N=C/c2c[nH]c3ccccc23)cc1	42	31*	0	7	-10	6
O=C(Nc1ccc(F)cc1)N[C@@H]1CC[C@H](CCn2cc(-c3ccc(F)cc3)nn2)O[C@@H]1CO	0	.	.	.	.	.
Cc1ccc(NC(=O)Nc2ccccc2)cc1[N+](=O)[O-]	.	13*	-9	15	-3	-8
CNC[C@@H]1OCCCC[C@H](C)Oc2ccc(NC(=O)Cc3ccccc3)cc2C(=O)N([C@@H](C)CO)C[C@@H]1C	0	.	.	.	.	.
COc1ccc(S(=O)(=O)Nc2ccccc2C(=O)Nc2nc(-c3ccc(F)cc3)cs2)cc1OC	.	26*	9	-29	-16	19
Oc1c(C=C2N=c3ccccc3=N2)sc(=S)n1-c1ccc2ccccc2c1	0	17*	-10	3	0	-7
Nc1c(Cl)ncnc1NCCO	0	-2	-8	-1	0	-1
CC(=NNc1ccc2ccccc2n1)c1ccccn1	0	.	.	.	.	.
Cc1cccc(N2C(=O)C(O)=C(C(=O)c3cccs3)C2c2ccc(F)cc2)n1 (stereo not given)	0	0	3	-25	13	-13
COc1ccc(C(=O)Nc2nnc(-c3ccc(F)cc3)s2)c(OC)c1	0	-1	.	-4	0	.
COc1cccc(Nc2nc(-c3cccc(N4C(=O)c5ccccc5C4=O)c3)cs2)c1	.	33*	7	6	-10	0
COc1ccc(/C=N/NC(=S)Nc2ccccc2)cc1	45*	-3	2	-11	-19	-6
COC(=O)c1sccc1NC(=O)Cc1ccc(Br)cc1	.	12*	3	-10	-2	-8
C[C@H](CO)N1C[C@H](C)[C@H](CN(C)CC2CCCCC2)Oc2c(NC(=O)C3CC3)cccc2C1=O	0	.	.	.	.	.
O=C(CCCC(=O)Nc1cccc(Br)c1)N/N=C/c1cc([N+](=O)[O-])ccc1O	0	7	-7	0	-12	6
CCN(CC)S(=O)(=O)c1cccc(-c2nnc(SCC(=O)NC)n2N)c1	44*	0	2	-3	4	9
COc1ccc(OC)c(NC(=O)c2cc(-c3c(C)cc(C)cc3O)n[nH]2)c1	0	7	16	-14	1	8
CCOC(=O)c1cnc2c(C)cc(Cl)cc2c1NCCCN1CCOCC1	0	-1	10	46*	23	-13
CC1CCC(C(C)C)C(OC(=O)CSc2nccc(=O)[nH]2)C1 (stereo not given)	.	-2	-6	-22	7	-20
Cc1cc(C)cc(NC(=O)Cn2nnc(C(=O)NCc3ccc(F)cc3)c2N)c1	0	34*	-13	-9	-7	-7
Cc1ccc2oc(-c3ccc(C)c(NC(=S)NC(=O)c4cccs4)c3)nc2c1	0	-1	29*	-1	10	-12
CCOc1ccc(NC(C(=O)Nc2cccc(C(C)=O)c2)c2ccccc2)cc1 (stereo not given)	0	-8	2	-16	-7	1
CC(=O)Nc1ccc(Nc2nc(Cl)nc(Nc3ccc(NC(C)=O)cc3)n2)cc1	44*	13*	-3	3	-7	7
O=C(NC(=S)Nc1cccnc1)c1cccc(Br)c1	0	0	-3	-23	14	-24
O=[N+]([O-])c1cccc(/C=N\N=C2c3ccccc3-c3ccccc32)c1O	0	14*	-5	-4	14	-9
